This is an account of results in ChEMBL document CHEMBL3414514, “Synthesis and pharmacological evaluation of novel bisindole derivatives bearing oximes moiety: identification of novel proapoptotic agents” (Eur J Med Chem, 2015).

Test [1] in a line: Cell cycle arrest in human T24 cells assessed as increase in p53 level after 24 hrs by Western blotting analysis. Type of test: functional, cell-based. Particulars: T-24. The essentials:
(§1)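 T24 cells treated at […] for 24 h and lysed in ice-cold RIPA buffer with protease inhibitors and NaF. Protein measured by Bradford; 30 micrograms per lane run on 12% SDS-PAGE and transferred to PVDF. Blocked 2 h at room temperature, primary antibody overnight at 4 C, HRP secondary (1:2000) 1 h, chemiluminescence detection.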

A further test concerns MGC-803. The test can be described thus: Cytotoxicity against human MGC803 cells after 2 days by MTT assay. Type of test: functional, cell-based. Particulars: MGC-803, 48 h. The essentials: (§2)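 Cells grown in medium with 10% heat-inactivated FBS at 37 C under 5% CO2. Compounds dissolved in medium with 1% DMSO; controls received 1% DMSO. After 2 days, MTT (10 mg/mL) added for 4 h, formazan dissolved in DMSO and absorbance read at 570/630 nm. Survival taken relative to negative control; IC50 by Bliss method (n = 5), at least three independent experiments.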

The test system of test [2] is T-24. Put plainly: Induction of apoptosis in human T24 cells assessed as late apoptotic cells at 10 uM after 24 hrs by annexin-V-FITC/propidium iodide staining-based flow cytometry (reference value: 2.08%). Format: functional. Background: Flow cytometry measures light scatter and fluorescence of single cells or particles in a stream.
Test [3] in a line: Cell cycle arrest in human T24 cells assessed as accumulation at S phase at 10 uM after 48 hrs by Rnase A/propidium iodide staining-based flow cytometry (reference value: 62%). Type of test: functional. Particulars: T-24. The method, boiled down:
(§3)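 T24 cells exposed to […] for 48 h, washed with ice-cold PBS, then fixed and permeabilized overnight in ice-cold 70% ethanol. RNase A (100 mg/mL) treatment at 37 C for 30 min, then PI staining (1 mg/mL) in the dark at 4 C for 30 min. Flow cytometry gave the percentage of cells in G1, S and G2 phase.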

Test [4] has as its system T-24. The test can be described thus: Induction of apoptosis in human T24 cells assessed as viable cells at 10 uM after 24 hrs by annexin-V-FITC/propidium iodide staining-based flow cytometry (reference value: 93.5%). Particulars: T-24, 24 h, read-out: Activity. Format: functional.
A short description of test [5]: Cell cycle arrest in human T24 cells assessed as accumulation at G2 phase at 20 uM after 48 hrs by Rnase A/propidium iodide staining-based flow cytometry (reference value: 3.58%). Format: functional. Particulars: T-24. The essentials: as §3
Test [6] relates to T-24. The test can be described thus: Induction of apoptosis in human T24 cells assessed as reduction in Bcl2 protein expression after 6 to 24 hrs by Western blotting analysis. Type of test: functional, cell-based. The method, boiled down: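 T24 cells exposed at 20 µM for 6, 12 and 24 h, then lysed in ice-cold RIPA with protease and phosphatase inhibitors. Protein was quantified by Bradford, and 30 µg per lane was run on 12% SDS-PAGE and transferred to PVDF. Membranes were blocked 2 h, probed with primary antibody at 4 °C overnight, then HRP secondary (1:2000) for 1 h, with chemiluminescent detection.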

Test [7] is described as follows: Induction of apoptosis in human T24 cells assessed as caspase-8 upregulation after 24 hrs by qRT-PCR analysis. Type of test: functional, cell-based. Conditions: T-24. The essentials: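 T24 cells treated at […] for 24 h before RNA extraction. SYBR Green qRT-PCR with 500 nM primers: 2 min at 50 C, 10 min at 95 C, then 40 cycles of 15 s at 95 C and 1 min at 60 C. Expression by the ΔCt method against actin, normalized to untreated cells; run in triplicate.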

The nature of test [8]: Cell cycle arrest in human T24 cells assessed as reduction in CDK2 level after 24 hrs by Western blotting analysis. Type of test: functional, cell-based. Conditions: T-24. The essentials:
as §1
On the technique in general: In western blotting, separated proteins are transferred to a membrane and probed.

In test [9] the test system is T-24. Put plainly: Induction of apoptosis in human T24 cells assessed as necrotic cells at 20 uM after 24 hrs by annexin-V-FITC/propidium iodide staining-based flow cytometry (reference value: 1.66%). Format: functional.
Another test has as its system A549. Put plainly: Cytotoxicity against human A549 cells after 2 days by MTT assay. Particulars: A549, 48 h. Format: functional, cell-based. The essentials: as §2
For orientation: Formazan colour is commonly taken as a measure of viable cells.

As a reminder, the IC50 is the midpoint of a concentration-inhibition curve. Higher therefore signals lower potency. With `COc1ccc2c(c1)/C(=N\O)C(c1c[nH]c3ccc(OC)cc13)=N2`, the Activity result in test [1] was “Dose-dependent effect”; with T-24 [2], 7.06%; in [3], 37.5%; in [5], 4.67%; in the test with T-24 [6], “Dose-dependent effect”; in [7] it was “Dose-dependent effect”. For the same molecule, the Activity result in [8] was “Dose-dependent effect”; in the test with T-24 [9], 2.07%. The IC50 turned out to be 7.66 µM in the test on MGC-803 and 6.09 µM in the test with A549. Further, in the test with T-24 [4], the viability at 10 µM was determined as 79.9%.
